Measured values: paper PMC3356046 (Frontiers in Oncology, 2011)

Key:
[1] = tested on: BP3 human lymphoma cell line; test: Apoptosis, Annexin V-FITC and propidium iodide assay, BP3; format: cell-based
Method in brief: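 BP3 diffuse large B-cell lymphoma cells were grown in RPMI 1640 with 10% FBS and penicillin/streptomycin, then exposed to varying concentrations of test compound for 1 day. They were stained with FITC-Annexin V and propidium iodide and analysed by flow cytometry. Annexin V-negative/PI-negative cells were scored viable. Mean of two independent experiments ± SE.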

[2] = ref Wang et al., 2006b, Mi et al., 2008; cited from earlier work

Structure (SMILES) | cytotoxic activity against BP3 cell lines [1] | oral MTD [2]
CN(C)CC[C@H](CSc1ccccc1)Nc1ccc(S(=O)(=O)NC(=O)c2ccc(N3CCN(Cc4ccccc4-c4ccc(Cl)cc4)CC3)cc2)cc1[N+](=O)[O-] [ABT-737] | no cytotoxic activity | 
Cc1cc2c(C(C)C)c(O)c(O)c(C=O)c2c(O)c1-c1c(C)cc2c(C(C)C)c(O)c(O)c(C=O)c2c1O [(−) Gossypol] |  | ~50 mg/kg
